Measured values: ChEMBL document CHEMBL1131610, “3-Deoxy-D-myo-inositol 1-phosphate, 1-phosphonate, and ether lipid analogues as inhibitors of phosphatidylinositol-3-kinase signaling and cancer cell growth” (J Med Chem, 1998)
One block for each compound: values may come before it.

Columns and labels:
HT-29 = assay: Inhibition of HT-29 colon carcinoma cell proliferation after continuous 7-day exposure; format: functional, cell-based; conditions: Homo sapiens, HT-29, 168 h
How it was run: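 HT-29 colon carcinoma cells were grown as colonies in soft agarose with continuous 7-day drug exposure, and inhibition of colony formation was scored.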

Mus musculus [1] = assay: In vivo antitumor activity in mice implanted subcutaneously with HT-29 human colon adenocarcinoma cells at a dose of 250 mg/kg (qd 4-7), injected intraperitoneally and evaluated for %T/C; format: functional
How it was run: (§1)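 scid mice were implanted subcutaneously with 10⁷ HT-29 human colon adenocarcinoma cells, 8 mice per group. Beginning 4 days after inoculation, each mouse got 4 daily intraperitoneal injections (days 4–7) of compound suspended in 3% EtOH, 3% Tween 20, 0.9% NaCl. Tumor volume was measured with calipers on day 10 and reported as mean with SE. T/C (%) is treated versus control volume, and significance was tested by Student's test.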

Mus musculus [2] = assay: In vivo antitumor activity in mice implanted with human colon adenocarcinoma cells at a dose of 250 mg/kg (qd 4-7), injected intraperitoneally and evaluated for tumor volume on day 10; format: functional; conditions: route intraperitoneal; how it was run: as §1
[3] = Inhibition of bovine brain Phosphatidylinositol 3-kinase; design: species or system Bos taurus
[4] = In vivo antitumor activity in mice implanted with human colon adenocarcinoma cells at a dose of 500 mg/kg (qd 4-7), injected intraperitoneally and evaluated for tumor volume on day 10; Lethal; format: organism-based; design: dose 500 mg/kg, route intraperitoneal; conditions: mouse, ip
Mus musculus [5] = assay: In vivo antitumor activity in mice implanted with human colon adenocarcinoma cells at a dose of 100 mg/kg (qd 4-7), injected intraperitoneally and evaluated for tumor volume on day 10; format: functional; conditions: route intraperitoneal; how it was run: as §1
Mus musculus [6] = assay: In vivo antitumor activity in mice implanted with human colon adenocarcinoma cells at a dose of 150 mg/kg (qd 4-7), injected intraperitoneally and evaluated for tumor volume on day 10; format: functional; conditions: route intraperitoneal; how it was run: as §1
Mus musculus [7] = assay: In vivo antitumor activity in mice implanted with human colon adenocarcinoma cells at a dose of 50 mg/kg (qd 4-7), injected intraperitoneally and evaluated for tumor volume on day 10; format: functional; conditions: route intraperitoneal; how it was run: as §1
Mus musculus [8] = assay: In vivo antitumor activity in mice implanted subcutaneously with 10^7 HT-29 human colon adenocarcinoma cells at a dose of 100 mg/kg (qd 4-7), injected intraperitoneally and evaluated for %T/C; format: functional; how it was run: as §1
Mus musculus [9] = assay: In vivo antitumor activity in mice implanted subcutaneously with 10^7 HT-29 human colon adenocarcinoma cells at a dose of 50 mg/kg (qd 4-7), injected intraperitoneally and evaluated for %T/C.; format: functional; how it was run: as §1
Mus musculus [10] = assay: In vivo antitumor activity in mice implanted with human colon adenocarcinoma cells at a dose of 150 mg/kg (qd 4-7), injected intraperitoneally and evaluated for %T/C; format: functional; conditions: route intraperitoneal; how it was run: as §1
[11] = Inhibition of bovine brain Phosphatidylinositol 3-kinase (inactive); design: species or system Bos taurus
[12] = tested on: Phosphoinositide specific phospholipase C (Bos taurus); assay: In vitro inhibitory activity against bovine Phosphoinositide specific phospholipase C (PI-PLC); N/A= not active, with <20% inhibition at 100 uM

SMILES: CCCCCCCCCCCCCCCC(=O)OC[C@H](COP(=O)(O)O[C@H]1[C@@H](O)[C@@H](O)[C@H](O)C[C@H]1O)OC(=O)CCCCCCCCCCCCCCC
- IC50 (HT-29): 35 µM
- T/C (Mus musculus [1]): 111.1%
- Tumor volume (Mus musculus [2]): 0.3 cm*3
- IC50 [3]: > 250 µM
- Tumor volume [4]: Lethal

SMILES: CCCCCCCCCCCCCCCC(=O)OC[C@H](CCP(=O)(O)O[C@H]1[C@@H](O)[C@@H](O)[C@H](O)C[C@H]1O)OC(=O)CCCCCCCCCCCCCCC
- IC50 (HT-29): 10 µM
- IC50 [11]: Not Active
- IC50 [12]: Not Active

SMILES: CCCCCCCCCCCCCCCC(=O)OC[C@H](COP(=O)(O)O[C@@H]1[C@H](O)[C@@H](F)[C@@H](O)[C@H](O)[C@@H]1O)OC(=O)CCCCCCCCCCCCCCC
- IC50 (HT-29): 37 µM
- IC50 [3]: 30 µM

Further lines, with some results ahead:

- IC50 (HT-29): 45 µM
- IC50 [3]: 5.3 µM
SMILES: CCCCCCCCCCCCCCCCCCOC[C@H](CCP(=O)(O)O[C@H]1[C@@H](O)[C@@H](O)[C@H](O)C[C@H]1O)OC

- IC50 (HT-29): 2.1 µM
- IC50 [3]: 2.5 µM
SMILES: CCCCCCCCCCCCCCCCCCOC[C@H](COP(=O)(O)O[C@H]1[C@@H](O)[C@@H](O)[C@H](O)C[C@H]1O)OC
- Tumor volume (Mus musculus [5]): 0.32 cm*3
- Tumor volume (Mus musculus [6]): 0.09 cm*3
- Tumor volume (Mus musculus [7]): 0.28 cm*3
- T/C (Mus musculus [8]): 118%
- T/C (Mus musculus [9]): 103.7%
- T/C (Mus musculus [10]): 33.3%
